# Experimental data taken from ChEMBL document CHEMBL3872208, “Synthesis and pharmacological characterization of novel N-(trans-4-(2-(4-(benzo[d]isothiazol-3-yl)piperazin-1-yl)ethyl)cyclohexyl)amides as potential multireceptor atypical antipsychotics” (Eur J Med Chem, 2016).
# Activity calls are given as the source filed them. The rule behind the calls is not given here.
# How the values were obtained:
# CHO = assay: Selectivity ratio of Ki for displacement of [3H]spiperone from recombinant human D2L receptor expressed in CHO cell membranes to Ki for displacement of [3H]methyl-spiperone from recombinant human D3 receptor expressed in CHO cell membranes
# Outline: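 D2L binding: CHO membranes (16 µg protein) with 0.3 nM [3H]methyl-spiperone in 50 mM Tris-HCl pH 7.4, 120 mM NaCl, 10 mM MgCl2, 1 mM EDTA, with butaclamol for nonspecific binding. D3 binding: membranes (8 µg) with 0.3 nM [3H]methyl-spiperone in the same Tris buffer with 5 mM KCl, 5 mM MgCl2, 5 mM EDTA, with (+)butaclamol for nonspecific binding. Both run 60 min at 22 °C, then GF/B filtration. Ki by Cheng–Prusoff; ratio is D2 Ki/D3 Ki.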
# [1] = biological target: T1, 5-hydroxytryptamine receptor 2A (Homo sapiens, UniProt P28223); assay: Displacement of [3H]ketanserin from recombinant human 5-HT2A receptor expressed in HEK293 cell membranes after 60 mins by scintillation counting method
# T1 sequence (P28223 whole entry): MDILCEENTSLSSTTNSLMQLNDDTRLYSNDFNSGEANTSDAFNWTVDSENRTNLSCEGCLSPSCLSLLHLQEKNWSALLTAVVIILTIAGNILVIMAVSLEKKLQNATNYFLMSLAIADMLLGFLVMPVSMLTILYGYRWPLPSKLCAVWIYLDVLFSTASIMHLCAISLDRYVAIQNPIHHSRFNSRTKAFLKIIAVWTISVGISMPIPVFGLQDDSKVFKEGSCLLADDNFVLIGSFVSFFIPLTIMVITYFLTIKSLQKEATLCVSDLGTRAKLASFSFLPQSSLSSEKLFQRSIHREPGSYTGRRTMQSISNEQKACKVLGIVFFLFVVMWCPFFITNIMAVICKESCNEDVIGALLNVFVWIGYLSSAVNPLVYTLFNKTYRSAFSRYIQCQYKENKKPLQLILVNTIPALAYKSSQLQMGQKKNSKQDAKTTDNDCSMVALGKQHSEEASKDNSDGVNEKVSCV
# Rattus norvegicus [2] = assay: Antipsychotic activity in Sprague-Dawley rat assessed as inhibition of conditioned avoidance behavior at 1.0 to 2.0 mg/kg, ip administered as single dose measured after 1 hr; assay type: functional, organism-based
# Outline: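 Male SD rats (150–180 g, 6 per group) trained in automated shuttle-boxes; only rats exceeding 80% avoidance were used. Single i.p. dose of 1.0 or 2.0 mg/kg given 1 h before a 20-trial session. Read-out is percentage of avoidance (mean ± SEM, n = 6), compared with the vehicle group.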
# [3] = biological target: T2, 5-hydroxytryptamine receptor 1A (Homo sapiens, UniProt P08908); assay: Agonist activity at 5-HT1A receptor (unknown origin) expressed in CHOK1 cells co-expressing G-alpha 15 by Fluo-4 dye based FLIPR assay; assay type: cell-based, CHO-K1
# T2 sequence (P08908 whole entry): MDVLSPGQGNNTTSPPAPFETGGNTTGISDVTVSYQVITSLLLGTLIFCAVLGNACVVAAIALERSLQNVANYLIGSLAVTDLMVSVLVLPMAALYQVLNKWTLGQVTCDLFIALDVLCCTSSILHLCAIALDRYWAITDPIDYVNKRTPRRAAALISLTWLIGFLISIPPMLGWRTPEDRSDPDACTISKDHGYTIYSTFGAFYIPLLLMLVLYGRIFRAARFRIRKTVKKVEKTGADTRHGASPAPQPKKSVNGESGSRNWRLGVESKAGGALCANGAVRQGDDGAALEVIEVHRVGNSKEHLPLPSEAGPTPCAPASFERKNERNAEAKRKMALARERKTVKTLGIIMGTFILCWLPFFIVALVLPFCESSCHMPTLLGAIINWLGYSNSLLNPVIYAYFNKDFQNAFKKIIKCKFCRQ
# D(2) dopamine receptor = D(2) dopamine receptor (Homo sapiens, UniProt P14416); assay: Antagonistic activity at D2 receptor (unknown origin) expressed in CHOK1 cells co-expressing G-alpha 15 assessed as inhibition of dopamine-induced calcium flux by fluo-4 dye based FLIPR assay; assay type: functional, cell-based, CHO-K1
# Sequence of D(2) dopamine receptor (P14416 whole entry): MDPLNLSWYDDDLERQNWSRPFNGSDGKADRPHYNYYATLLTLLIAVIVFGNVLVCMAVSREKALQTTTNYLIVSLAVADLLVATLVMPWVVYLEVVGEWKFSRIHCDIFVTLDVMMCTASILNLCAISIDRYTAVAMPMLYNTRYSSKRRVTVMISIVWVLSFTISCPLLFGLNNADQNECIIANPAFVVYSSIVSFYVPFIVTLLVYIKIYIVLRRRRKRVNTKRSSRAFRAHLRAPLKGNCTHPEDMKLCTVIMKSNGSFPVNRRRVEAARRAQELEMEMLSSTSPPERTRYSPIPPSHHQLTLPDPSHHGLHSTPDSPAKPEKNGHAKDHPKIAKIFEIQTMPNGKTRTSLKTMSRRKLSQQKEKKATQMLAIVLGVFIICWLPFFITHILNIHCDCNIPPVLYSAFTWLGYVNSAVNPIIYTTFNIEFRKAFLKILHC
# D(3) dopamine receptor [4] = biological target: T3, D(3) dopamine receptor (Homo sapiens, UniProt P35462); assay: Antagonistic activity at D3 receptor (unknown origin) expressed in cell membranes assessed as inhibition of quinpirole-induced response after 40 mins by [35S]GTPgammaS binding assay; assay type: functional
# T3 sequence (P35462 whole entry): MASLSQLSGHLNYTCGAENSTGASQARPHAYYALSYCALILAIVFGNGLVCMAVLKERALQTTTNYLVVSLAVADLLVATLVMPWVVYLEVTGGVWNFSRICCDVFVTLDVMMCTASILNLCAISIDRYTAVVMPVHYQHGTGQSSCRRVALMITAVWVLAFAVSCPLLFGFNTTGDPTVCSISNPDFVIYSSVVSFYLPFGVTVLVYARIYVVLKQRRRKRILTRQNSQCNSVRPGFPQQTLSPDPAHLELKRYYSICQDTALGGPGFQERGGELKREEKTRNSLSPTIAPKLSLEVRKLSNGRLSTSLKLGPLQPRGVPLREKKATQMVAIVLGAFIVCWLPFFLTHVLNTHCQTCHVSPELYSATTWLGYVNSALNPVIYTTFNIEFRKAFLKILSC
# Outline: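 Membranes (20 mg membrane protein as printed) incubated 40 min at 30 °C in 50 mM Tris pH 7.4, 5 mM MgCl2, 1 mM EDTA, 100 mM NaCl, 1 mM DTT. Mix contained 0.1 nM [35S]GTPγS, GDP, quinpirole as agonist and varied compound concentrations. Nonspecific binding was taken with Gpp(NH)p. Reaction stopped with ice-cold buffer, then GF/C filtration and scintillation counting. Mean IC50 from two experiments, eight concentrations in duplicate.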
# D(3) dopamine receptor [5] = biological target: T3, D(3) dopamine receptor; assay: Agonist activity at D3 receptor (unknown origin) expressed in cell membranes after 40 mins by [35S]GTPgammaS binding assay; assay type: functional
# [6] = biological target: T1, 5-hydroxytryptamine receptor 2A; assay: Antagonistic activity at 5-HT2A receptor (unknown origin) expressed in CHOK1 cells co-expressing G-alpha 15 assessed as inhibition of serotonin-induced calcium flux by Fluo-4 based FLIPR assay; assay type: functional, cell-based, CHO-K1
# [7] = Cmax in Sprague-Dawley rat brain at 0.5 mg/kg, iv administered as single dose by LC-MS/MS analysis; assay type: ADME, organism-based; set-up: dose 0.5 mg/kg, route intravenous
# Outline: (§1)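 Male SD rats, single dose: 0.5 mg/kg i.v. or 2.0 mg/kg p.o. Vehicle is 5% DMSO, 10% Solutol HS 15 and 85% PBS. Heparinized blood is sampled at 5, 15 and 30 min and at 1, 2, 4, 8 and 24 h after dosing. Plasma is reported in ng/mL and brain in ng/g. F is derived from the p.o. and i.v. arms.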
# [8] = Half life in Sprague-Dawley rat plasma at 0.5 mg/kg, iv administered as single dose by LC-MS/MS analysis; assay type: ADME, organism-based; outline: as §1
# [9] = Half life in Sprague-Dawley rat brain at 0.5 mg/kg, iv administered as single dose by LC-MS/MS analysis; assay type: ADME, organism-based; outline: as §1
# [10] = Tmax in Sprague-Dawley rat brain at 2 mg/kg, po administered as single dose by LC-MS/MS analysis; assay type: ADME, organism-based; outline: as §1
# [11] = AUC (0 to t) in Sprague-Dawley rat plasma at 0.5 mg/kg, iv administered as single dose by LC-MS/MS analysis; assay type: ADME, organism-based; outline: as §1
# [12] = AUC (0 to t) in Sprague-Dawley rat brain at 0.5 mg/kg, iv administered as single dose by LC-MS/MS analysis; assay type: ADME, organism-based; outline: as §1
# [13] = AUC (0 to t) in Sprague-Dawley rat plasma at 2 mg/kg, po administered as single dose by LC-MS/MS analysis; assay type: ADME, organism-based; outline: as §1
# [14] = AUC (0 to t) in Sprague-Dawley rat brain at 2 mg/kg, po administered as single dose by LC-MS/MS analysis; assay type: ADME, organism-based; outline: as §1
# [15] = Oral bioavailability in Sprague-Dawley rat plasma at 2 mg/kg administered as single dose by LC-MS/MS analysis; assay type: ADME, organism-based; outline: as §1
# [16] = Ratio of AUC (0 to t) in Sprague-Dawley rat brain to plasma at 2 mg/kg, po; assay type: ADME, organism-based; settings: brain and plasma, read-out: Ratio AUC
# Outline: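 Male Sprague-Dawley rats given the test compound once orally at 2.0 mg/kg. Vehicle was 5% DMSO, 10% Solutol HS 15 and 85% PBS. Heparinized blood sampled at 5, 15, 30 min and 1, 2, 4, 8, 24 h after dosing; brain concentrations also measured (ng/g). Ratio is brain AUC0-t over plasma AUC0-t.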
# [17] = biological target: Voltage-gated inwardly rectifying potassium channel KCNH2 (Homo sapiens, UniProt Q12809)
# Sequence of Voltage-gated inwardly rectifying potassium channel KCNH2 (Q12809 whole entry): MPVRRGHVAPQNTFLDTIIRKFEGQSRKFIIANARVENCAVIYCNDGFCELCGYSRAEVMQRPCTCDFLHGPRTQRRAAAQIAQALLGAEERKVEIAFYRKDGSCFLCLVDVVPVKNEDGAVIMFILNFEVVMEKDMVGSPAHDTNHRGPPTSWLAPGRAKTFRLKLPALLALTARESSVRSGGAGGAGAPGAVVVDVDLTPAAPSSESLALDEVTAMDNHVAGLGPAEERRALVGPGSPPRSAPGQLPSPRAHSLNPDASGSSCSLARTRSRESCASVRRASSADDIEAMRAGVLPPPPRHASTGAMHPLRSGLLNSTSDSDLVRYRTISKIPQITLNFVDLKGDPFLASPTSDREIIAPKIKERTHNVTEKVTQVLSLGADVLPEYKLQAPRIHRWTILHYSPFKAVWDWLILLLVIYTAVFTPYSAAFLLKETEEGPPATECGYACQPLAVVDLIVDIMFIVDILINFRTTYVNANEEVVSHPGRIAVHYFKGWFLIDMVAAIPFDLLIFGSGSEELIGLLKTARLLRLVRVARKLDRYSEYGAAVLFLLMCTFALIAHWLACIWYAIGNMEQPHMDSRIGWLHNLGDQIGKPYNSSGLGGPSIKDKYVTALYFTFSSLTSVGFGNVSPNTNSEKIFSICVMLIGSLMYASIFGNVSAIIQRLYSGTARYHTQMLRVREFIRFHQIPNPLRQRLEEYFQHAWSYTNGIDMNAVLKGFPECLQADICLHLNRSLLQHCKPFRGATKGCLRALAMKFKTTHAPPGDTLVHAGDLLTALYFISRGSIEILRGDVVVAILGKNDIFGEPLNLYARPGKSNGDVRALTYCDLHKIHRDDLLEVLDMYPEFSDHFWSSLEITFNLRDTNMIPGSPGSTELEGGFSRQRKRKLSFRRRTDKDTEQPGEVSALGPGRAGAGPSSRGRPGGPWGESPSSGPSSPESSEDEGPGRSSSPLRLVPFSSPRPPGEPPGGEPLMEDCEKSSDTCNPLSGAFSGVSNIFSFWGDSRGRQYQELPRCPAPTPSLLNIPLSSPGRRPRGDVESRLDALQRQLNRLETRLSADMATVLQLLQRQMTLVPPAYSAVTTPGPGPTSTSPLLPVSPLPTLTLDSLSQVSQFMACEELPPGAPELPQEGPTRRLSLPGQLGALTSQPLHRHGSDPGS
# D(3) dopamine receptor [18] = biological target: T3, D(3) dopamine receptor; settings: 10 uM
# [19] = biological target: T4, 5-hydroxytryptamine receptor 1A (Homo sapiens) (UniProt P08908); settings: CHO-K1, 10 uM
# T4 sequence (whole entry): T2 sequence (P08908 whole entry)
# Rattus norvegicus [20] = assay: Cognitive enhancement effect in Sprague-Dawley rat assessed as reversal of PCP-impaired performance by measuring increase in time spent exploring novel object in comparison to familiar object at 0.1 to 0.2 mg/kg, po administered 60 mins prior to test by novel object recognition assay
compound,measurement,setting,value
O=C(N[C@H]1CC[C@H](CCN2CCN(c3nsc4ccccc34)CC2)CC1)c1ccco1,Ratio Ki,CHO,22.3
same,Ki,[1],0.23 nM
same,inhibition,Rattus norvegicus [2],Active
same,EC50,[3],> 10000 nM
same,IC50,D(2) dopamine receptor,61.4 nM
same,IC50,D(3) dopamine receptor [4],1.39 nM
same,EC50,D(3) dopamine receptor [5],> 10000 nM
same,IC50,[6],31.8 nM
same,Cmax,[7],259 ng/mL
same,half-life,[8],0.8 h
same,half-life,[9],15.8 h
same,Tmax,[10],2 h
same,AUC(0-t),[11],106 ng·h/mL
same,AUC(0-t),[12],1070 ng·h/mL
same,AUC(0-t),[13],55 ng·h/mL
same,AUC(0-t),[14],884 ng·h/mL
same,bioavailability,[15],13%
same,Kp,[16],16.1
same,IC50,[17],2110 nM
same,inhibition,D(3) dopamine receptor [18],98.6%
same,inhibition,[19],115%
same,Activity,Rattus norvegicus [20],Active
